According to ChEMBL document CHEMBL1641462, “Synthesis and in vivo evaluation of ¹⁸F-fluoroethyl GF120918 and XR9576 as positron emission tomography probes for assessing the function of drug efflux transporters” (Bioorg Med Chem, 2011):

Experiments:
Heart [1] = test: Biodistribution in FVB mouse heart assessed per gram of tissue at 1 to 4.8 MBq, iv after 5 mins; assay type: ADME, organism-based; conditions: in vivo
Procedure, shortened: (§1)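 Male FVB mice (8–10 weeks, 25–29 g) received tracer iv (1.0–4.8 MBq, 7.1–34 pmol). Killed by cervical dislocation at 5, 15, 30, 60 or 90 min. Blood taken by heart puncture; tissues dissected, weighed and gamma-counted. Activity decay-corrected to injection time and given as %ID/g; mean ± SD, n = 4 per time point.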

Liver [2] = test: Biodistribution in FVB mouse liver assessed per gram of tissue at 1 to 4.8 MBq, iv after 5 mins; assay type: ADME, organism-based; conditions: in vivo; procedure, shortened: as §1
Pancreas [3] = test: Biodistribution in FVB mouse pancreas assessed per gram of tissue at 1 to 4.8 MBq, iv after 5 mins; assay type: ADME, organism-based; conditions: in vivo
Procedure, shortened: (§2)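 Male FVB mice (8–10 weeks, 25–29 g) given tracer 1.0–4.8 MBq/7.1–34 pmol iv; killed by cervical dislocation at set times (n = 4 per group). Blood by heart puncture; tissues dissected, weighed and gamma counted. Radioactivity decay-corrected to injection time, expressed as %ID/g, mean ± SD.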

Muscle tissue [4] = test: Biodistribution in FVB mouse muscle assessed per gram of tissue at 1 to 4.8 MBq, iv after 5 mins; assay type: ADME, organism-based; conditions: in vivo; procedure, shortened: as §1
Bone = test: Biodistribution in FVB mouse bone assessed per gram of tissue at 1 to 4.8 MBq, iv after 5 mins; assay type: ADME, organism-based, Bone element; conditions: in vivo; procedure, shortened: as §1
Blood [5] = test: Biodistribution in FVB mouse blood assessed per gram of tissue at 1 to 4.8 MBq, iv after 15 mins; assay type: ADME, organism-based; conditions: in vivo, 0.25 h; procedure, shortened: as §1
Heart [6] = test: Biodistribution in FVB mouse heart assessed per gram of tissue at 1 to 4.8 MBq, iv after 15 mins; assay type: ADME, organism-based; conditions: in vivo, 0.25 h; procedure, shortened: as §1
Lung [7] = test: Biodistribution in FVB mouse lung assessed per gram of tissue at 1 to 4.8 MBq, iv after 15 mins; assay type: ADME, organism-based; conditions: in vivo, 0.25 h; procedure, shortened: as §1
Muscle tissue [8] = test: Biodistribution in FVB mouse muscle assessed per gram of tissue at 1 to 4.8 MBq, iv after 15 mins; assay type: ADME, organism-based; conditions: in vivo, 0.25 h; procedure, shortened: as §1
Brain [9] = test: Biodistribution in FVB mouse brain assessed per gram of tissue at 1 to 4.8 MBq, iv after 15 mins; assay type: ADME, organism-based; conditions: in vivo, 0.25 h; procedure, shortened: as §1
Lung [10] = test: Biodistribution in FVB mouse lung assessed per gram of tissue at 1 to 4.8 MBq, iv after 30 mins; assay type: ADME, organism-based; conditions: in vivo, 0.5 h; procedure, shortened: as §1
[11] = Biodistribution in FVB mouse small intestine assessed per gram of tissue at 1 to 4.8 MBq, iv after 30 mins; assay type: ADME, organism-based; conditions: in vivo, 0.5 h; procedure, shortened: as §2
Muscle tissue [12] = test: Biodistribution in FVB mouse muscle assessed per gram of tissue at 1 to 4.8 MBq, iv after 30 mins; assay type: ADME, organism-based; conditions: in vivo, 0.5 h; procedure, shortened: as §1
Brain [13] = test: Biodistribution in FVB mouse brain assessed per gram of tissue at 1 to 4.8 MBq, iv after 30 mins; assay type: ADME, organism-based; conditions: in vivo, 0.5 h; procedure, shortened: as §1
Pancreas [14] = test: Biodistribution in FVB mouse pancreas assessed per gram of tissue at 1 to 4.8 MBq, iv after 60 mins; assay type: ADME, organism-based; conditions: in vivo, 1 h; procedure, shortened: as §2
Brain [15] = test: Biodistribution in FVB mouse brain assessed per gram of tissue at 1 to 4.8 MBq, iv after 60 mins; assay type: ADME, organism-based; conditions: in vivo, 1 h; procedure, shortened: as §1
Blood [16] = test: Biodistribution in FVB mouse blood assessed per gram of tissue at 1 to 4.8 MBq, iv after 90 mins; assay type: ADME, organism-based; conditions: in vivo, 1.5 h; procedure, shortened: as §1
Heart [17] = test: Biodistribution in FVB mouse heart assessed per gram of tissue at 1 to 4.8 MBq, iv after 90 mins; assay type: ADME, organism-based; conditions: in vivo, 1.5 h; procedure, shortened: as §1
Liver [18] = test: Biodistribution in FVB mouse liver assessed per gram of tissue at 1 to 4.8 MBq, iv after 90 mins; assay type: ADME, organism-based; conditions: in vivo, 1.5 h; procedure, shortened: as §1
[19] = Biodistribution in FVB mouse small intestine assessed per gram of tissue at 1 to 4.8 MBq, iv after 90 mins; assay type: ADME, organism-based; conditions: in vivo, 1.5 h; procedure, shortened: as §2
Plasma = test: Metabolic stability in FVB mouse plasma assessed as recovery of radioactivity at 1 to 4.8 MBq, iv by HPLC analysis; assay type: ADME, organism-based; conditions: in vivo
Procedure, shortened: (§3)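 Brain homogenate or plasma from tracer plus GF120918 (5 mg/kg) co-injected FVB mice deproteinized with equal volume ice-cold acetonitrile; radioactivity in supernatant, precipitate and HPLC waste gamma counted to give recovery, mean ± SD (n = 7).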

Brain [20] = test: Metabolic stability in FVB mouse brain assessed as recovery of radioactivity at 1 to 4.8 MBq, iv by HPLC analysis; assay type: ADME, organism-based; conditions: in vivo; procedure, shortened: as §3
Brain [21] = test: Biodistribution in P-gp/BCRP knockout mouse brain at 3.3 to 4.9 MBq, iv after up to 60 mins; assay type: ADME, organism-based; conditions: in vivo, 1 h
Brain [22] = test: AUC (0 to 60 mins) in P-gp/BCRP knockout mouse brain at 2.8 to 5.6 MBq, iv; assay type: ADME, organism-based; conditions: in vivo
Procedure, shortened: (§4)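 Small-animal PET in male wild-type and knockout mice under isoflurane (1.0–1.5%), prone on the scanner bed. Tracer (2.8–5.6 MBq, 20–40 pmol) given iv, with or without co-injected GF120918 at 5 mg/kg. Dynamic 60-min list-mode scan. Decay-corrected SUV read from ROIs on brain, and on the ventricular cavity for blood. AUC taken over 0–60 min in SUV·min; n = 4 per group.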

Brain [23] = test: Ratio of AUC (0 to 60 mins) in P-gp knockout mouse brain to AUC (0 to 60 mins) in wild type mouse brain at 2.8 to 5.6 MBq, iv; assay type: ADME, organism-based; conditions: in vivo
Brain [24] = test: AUC (0 to 60 mins) in P-gp knockout mouse brain at 2.8 to 5.6 MBq, iv; assay type: ADME, organism-based; conditions: in vivo; procedure, shortened: as §4
Brain [25] = test: Ratio of AUC (0 to 60 mins) in wild type mouse brain to AUC (0 to 60 mins) in wild type mouse brain at 2.8 to 5.6 MBq, iv co-administered with GF120918; assay type: ADME, organism-based; conditions: in vivo
Brain [26] = test: AUC (0 to 60 mins) in wild type mouse brain at 2.8 to 5.6 MBq, iv co-administered with GF120918; assay type: ADME, organism-based; conditions: in vivo; procedure, shortened: as §4
Blood [27] = test: AUC (0 to 60 mins) in P-gp/BCRP knockout mouse blood at 2.8 to 5.6 MBq, iv; assay type: ADME, tissue-based; procedure, shortened: as §4
Blood [28] = test: AUC (0 to 60 mins) in P-gp knockout mouse blood at 2.8 to 5.6 MBq, iv; assay type: ADME, tissue-based; procedure, shortened: as §4
Blood [29] = test: AUC (0 to 60 mins) in BCRP knockout mouse blood at 2.8 to 5.6 MBq, iv; assay type: ADME, tissue-based; procedure, shortened: as §4
[30] = Fold increase in brain-to-blood ratio of drug level in FVB mouse at 1 to 4.8 MBq, iv co-administered with 5 mg/kg, iv of GF120918; conditions: brain and blood, with GF120918, 5 mg/kg iv
[31] = Fold increase in testis-to-blood ratio of drug level in FVB mouse at 1 to 4.8 MBq, iv co-administered with 5 mg/kg, iv of GF120918; conditions: testis and blood, with GF120918, 5 mg/kg iv

Drug uptake (Heart [1]) [% ID/g]	Drug uptake (Liver [2]) [% ID/g]	Drug uptake (Pancreas [3]) [% ID/g]	Drug uptake (Muscle tissue [4]) [% ID/g]	Drug uptake (Bone) [% ID/g]	Drug uptake (Blood [5]) [% ID/g]	Drug uptake (Heart [6]) [% ID/g]	Drug uptake (Lung [7]) [% ID/g]	Drug uptake (Muscle tissue [8]) [% ID/g]	Drug uptake (Brain [9]) [% ID/g]	Drug uptake (Lung [10]) [% ID/g]	Drug uptake [11] [% ID/g]	Drug uptake (Muscle tissue [12]) [% ID/g]	Drug uptake (Brain [13]) [% ID/g]	Drug uptake (Pancreas [14]) [% ID/g]	Drug uptake (Brain [15]) [% ID/g]	Drug uptake (Blood [16]) [% ID/g]	Drug uptake (Heart [17]) [% ID/g]	Drug uptake (Liver [18]) [% ID/g]	Drug uptake [19] [% ID/g]	Compound	other results
7.44	29.33	6.05	2.23	2.17	0.88	3.49	20.55	1.61	0.11	17.89	14.09	1.04	0.11	12.45	0.1	0.57	1.74	22.18	24.45	COc1cc(NC(=O)c2cnc3ccccc3c2)c(C(=O)Nc2ccc(CCN3CCc4cc(OC)c(OCC[18F])cc4C3)cc2)cc1OC	Stability (Plasma): 95.3%; Stability (Brain [20]): 92.5%; Activity (Brain [21]): Active; AUC (Brain [22]): 32.9 SUV·min; Ratio AUC (Brain [23]): 2.3; SUV (Brain [24]): 9.1; Ratio AUC (Brain [25]): 7.1; AUC (Brain [26]): 28.1 SUV·min; AUC (Blood [27]): 33.9 SUV·min; AUC (Blood [28]): 45 SUV·min; AUC (Blood [29]): 42.2 SUV·min; Fold increase [30]: 10; Fold increase [31]: 5
6.65	4.88	6.12	1.75	1.99	0.72	2.43	13.32	1.18	0.16	7.21	7.6	0.62	0.14	15.14	0.17	0.36	0.85	14.82	17.15	COc1cc2c(cc1OC)CN(CCc1ccc(NC(=O)c3cccc4c(=O)c5cccc(OCC[18F])c5[nH]c34)cc1)CC2	Stability (Plasma): 94.1%; Stability (Brain [20]): 91.4%; Activity (Brain [21]): Active; AUC (Brain [22]): 39.8 SUV·min; Ratio AUC (Brain [23]): 2.4; SUV (Brain [24]): 10.6; Ratio AUC (Brain [25]): 6.9; AUC (Brain [26]): 30.2 SUV·min; AUC (Blood [27]): 25 SUV·min; AUC (Blood [28]): 23.5 SUV·min; AUC (Blood [29]): 25.3 SUV·min; Fold increase [30]: 10; Fold increase [31]: 7
